Experiments:
Aminopeptidase N = molecular target: T1, Aminopeptidase N (Sus scrofa, UniProt P15145); test: Inhibitory potency was measured on aminopeptidase N (APN)
T1 sequence (P15145 whole entry): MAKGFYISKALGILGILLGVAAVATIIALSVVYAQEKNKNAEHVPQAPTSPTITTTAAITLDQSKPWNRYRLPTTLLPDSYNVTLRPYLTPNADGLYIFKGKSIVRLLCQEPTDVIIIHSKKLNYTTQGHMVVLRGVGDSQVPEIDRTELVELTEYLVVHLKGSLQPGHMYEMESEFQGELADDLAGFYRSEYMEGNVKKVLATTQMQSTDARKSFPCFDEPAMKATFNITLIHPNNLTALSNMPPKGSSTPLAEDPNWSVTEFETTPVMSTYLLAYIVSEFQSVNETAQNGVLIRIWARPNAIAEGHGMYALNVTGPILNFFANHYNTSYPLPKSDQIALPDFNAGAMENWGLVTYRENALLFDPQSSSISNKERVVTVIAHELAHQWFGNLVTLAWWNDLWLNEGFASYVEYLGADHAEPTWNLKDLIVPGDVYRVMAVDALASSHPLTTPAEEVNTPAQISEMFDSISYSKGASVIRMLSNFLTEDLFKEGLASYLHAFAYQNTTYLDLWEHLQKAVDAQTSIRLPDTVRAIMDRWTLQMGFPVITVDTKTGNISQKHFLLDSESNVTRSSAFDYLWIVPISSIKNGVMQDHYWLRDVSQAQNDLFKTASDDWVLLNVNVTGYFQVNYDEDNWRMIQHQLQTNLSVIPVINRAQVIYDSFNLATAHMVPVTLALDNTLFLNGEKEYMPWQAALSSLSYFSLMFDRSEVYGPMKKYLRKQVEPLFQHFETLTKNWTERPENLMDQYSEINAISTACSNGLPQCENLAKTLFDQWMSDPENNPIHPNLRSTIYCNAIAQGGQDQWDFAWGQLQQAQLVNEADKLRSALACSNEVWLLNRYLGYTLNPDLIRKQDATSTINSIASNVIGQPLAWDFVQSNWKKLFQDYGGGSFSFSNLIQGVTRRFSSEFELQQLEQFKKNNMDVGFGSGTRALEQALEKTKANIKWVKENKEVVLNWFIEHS
In short: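 APN preincubated 15 min at 25 °C with varied inhibitor levels in 50 mM Tris-HCl pH 7.4. […] Reaction run 15 min, stopped with HCl. Released [3H]Tyr separated on polystyrene beads and counted by liquid scintillation. Thiols dissolved with DTT (100 equiv). Ki derived from IC50 via Cheng-Prusoff, competitive inhibition assumed. Three experiments, triplicate.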

[1] = molecular target: Glutamyl aminopeptidase (Oryctolagus cuniculus); test: Inhibition of aminopeptidase A (APA)

Question: For `N[C@H](CS)CCCS`, which Ki (Aminopeptidase N) is on record?
Answer: The Ki was 32 nM.

Question: How did the Ki (Aminopeptidase N) turn out when `NC(CS)CC(C(=O)O)C(=O)O` (centres undefined) was run?
Answer: Its Ki is 4500 nM.

Question: Which Ki (Aminopeptidase N) does the source give for `N[C@@H](CS)CCCC(=O)O` here?
Answer: Its Ki is 15500 nM.

Question: Which Ki (Aminopeptidase N) does the source give for `CC(CC(N)CS)C(=O)O` (centres undefined) here?
Answer: The Ki was 2800 nM.

Question: Which Ki (Aminopeptidase N) does the source give for `NC(CS)CCP(=O)(O)O` (centres undefined) here?
Answer: The Ki was 12000 nM.

Question: With `NC(CS)CCCCC(=O)O` (centres undefined) as the compound, how does the Ki (Aminopeptidase N) read?
Answer: Its Ki is 280 nM.

Question: How did the Ki (Aminopeptidase N) turn out when `NC(CS)CCCP(=O)(O)O` (centres undefined) was run?
Answer: The Ki was 3700 nM.

Question: How did the Ki [1] turn out when `N[C@H](CS)CCC(=O)O` was run?
Answer: Its Ki is 140 nM.

Question: Which Ki (Aminopeptidase N) does the source give for `N[C@H](CS)CCCC(=O)NO` here?
Answer: The Ki was 37 nM.

Question: How did the Ki (Aminopeptidase N) turn out when `N[C@H](CS)CCCC(=O)O` was run?
Answer: The Ki was 330 nM.

Question: With `NC(CS)CCC(C(=O)O)C(=O)O` (centres undefined) as the compound, how does the Ki (Aminopeptidase N) read?
Answer: The Ki was 600 nM.

Question: For `N[C@H](CS)CCCS(=O)(=O)O`, which Ki (Aminopeptidase N) is on record?
Answer: The Ki was 1900 nM.

Question: `CC(C[C@H](N)CS)C(=O)O` (some centres undefined) was tested. Which Ki (Aminopeptidase N) did it give?
Answer: The Ki was 4000 nM.

Question: `N[C@H](CS)CCS(=O)(=O)O` was tested. Which Ki (Aminopeptidase N) did it give?
Answer: The Ki was 25000 nM.

From ChEMBL document CHEMBL1127454, “Differential inhibition of aminopeptidase A and aminopeptidase N by new beta-amino thiols” (J Med Chem, 1994)
